14 molecules from PubChem BioAssay can be followed below.

The source made the active and inactive calls.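 The calls were made as follows, unless noted: active = fluorescence slope after compound addition differing from the mean of all tested samples at 99.7% confidence, mostly higher but some lower; inactive = the rest.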

Experiment [1] is described as follows: inhibitors of TNFa-induced NFkB p65 translocation, primary screen, imaging, HUVEC, MLSMR starter and 10KST1 sets (AID 438;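 active = inhibition above 20% together with a positive visual image hit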;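 also: compound added about 3h40 before a 20 min TNFalpha stimulation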;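 as to inhibition: signal is the nuclear over cytoplasmic p65 intensity ratio per well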). To be noted: HUVEC TNFa-induced p65 nuclear translocation; cell count: measured here: nuclei count (cytotoxicity indicator), at 2.08 µM; inhibition: at 2 µM, stronger effect = higher value, 0% TNFa-plus-vehicle, 100% no-TNFa wells.
Experiment [2] can be described thus: inhibitors of mutant huntingtin aggregation, primary screen, imaging, exon1htt(103Q)mCFP cells, high-content imaging (AID 483;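 active = visual image review flags a hit and inhibition of aggregation exceeds 20%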;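 also: compound exposure lasted 3 days before fixation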;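 as to nuclei count: percent of the per-plate median nuclei count of sample wells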). To be noted: exon1htt(103Q)mCFP cell line, aggregate imaging, at 2 µM; inhibition of aggregation: stronger effect = higher value; nuclei count: measured here: cell count, toxicity.
A short description of experiment [3]: inhibitors of E-selectin induction by TNFa, primary screen, imaging, HUVEC, immunofluorescence, MLSMR starter and 10KST1 sets (AID 487;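 active = visually confirmed hit in the image check and inhibition above 20%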;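 as to inhibition: signal is fraction of cell area covered by stained E-selectin grains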;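 as to nuclei count: 100% = median nuclei count of all wells on the same plate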). To be noted: HUVEC TNFalpha-induced E-selectin immunofluorescence imaging, at 2 µM; inhibition: stronger effect = higher value; nuclei count: measured here: cell number, toxicity.
Experiment [4] deals with Voltage-gated potassium channel subunit beta-2 (Rattus norvegicus) (UniProt P62483). The experiment is described as follows: KvBeta enzyme negative modulators, primary screen, biochemical, NADPH fluorescence (AID 622;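 active = fluorescence slope higher than the sample average by over 3 SD, cut at about -0.22 in these data, passing the limit was not always enough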;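 also: slope of raw intensity against log time taken from 70 to 1610 s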). Conditions: recombinant KvBeta, 4-cyanobenzaldehyde reduction, at 10 µM, stronger effect = higher value.
Sequence of Voltage-gated potassium channel subunit beta-2 (Rattus norvegicus) (P62483 whole entry, looked up): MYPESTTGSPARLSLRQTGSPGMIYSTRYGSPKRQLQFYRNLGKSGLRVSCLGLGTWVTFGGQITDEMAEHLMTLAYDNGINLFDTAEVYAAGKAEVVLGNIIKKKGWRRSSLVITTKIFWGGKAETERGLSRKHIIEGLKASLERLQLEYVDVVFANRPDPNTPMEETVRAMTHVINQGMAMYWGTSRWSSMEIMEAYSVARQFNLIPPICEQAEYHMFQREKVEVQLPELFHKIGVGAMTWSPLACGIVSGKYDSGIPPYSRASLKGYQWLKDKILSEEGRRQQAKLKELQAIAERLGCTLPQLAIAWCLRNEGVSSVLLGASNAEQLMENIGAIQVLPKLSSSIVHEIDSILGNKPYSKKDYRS
Experiment [5] has the same target. The experiment is described as follows: KvBeta positive modulators, primary screen, biochemical, NADPH fluorescence (AID 623;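 active = NADPH fluorescence slope more negative than the mean of all samples by about 3 SD, 99.7% confidence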;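 also: fluorescence intensity change per second fitted from 20 to 320 s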). Conditions: Recombinant KvBeta, NADPH fluorescence decrease slope, 10 min; at 10 µM; stronger effect = lower value.
Experiment [6] has as its target Muscarinic acetylcholine receptor M4 (Homo sapiens) (UniProt P08173). The experiment is described as follows: compounds altering M4/GIRK thallium flux, either direction, primary screen, M4 allosteric agonist project, cell-based, HEK293 M4/GIRK, BTC-AM (AID 625).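 Also: thallium influx through GIRK channels coupled to M4 in HEK293 cells with BTC-AM dye.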 Conditions: at 10 µM, actives lie on both sides. Summed up: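 assay system = HEK293 cells with M4 receptor and GIRK channels | medium = pH 7.3 thallium assay buffer | doses = 10 µM final, single point | timing = cells overnight at 37 °C, BTC-AM loading 1 h, reads 2 min total | signal = BTC-AM fluorescence, 1 Hz kinetic reads | read-out = post-addition slope, 15–24 s, of baseline-normalized fluorescence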

Experiment [7] in a line: inhibitors of Sendai virus-induced IRF3 signaling, primary screen, TLR/RLR signaling modifier project, cell-based, Sendai virus stimulus, luciferase, 10K MLSCN set (AID 602276;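 active = inhibition at or above 50% at 10 µM; inactive = inhibition below 50%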;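 also: firefly luciferase from ISG56 promoter only with Renilla not read in this screen; 0% = Sendai virus plus DMSO and 100% = medium plus DMSO without virus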). To be noted: HEK293 RL24 IRF3 luciferase reporter, at 10 µM, stronger effect = higher value.
The nature of experiment [8]: inhibitors of poly I:C-induced TLR3 signaling, primary screen, cell-based, poly I:C stimulus, luciferase, 10K MLSCN set (AID 602277;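 active = inhibition of the reporter signal at or above 50%; inactive = inhibition below 50%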). Conditions: HEK293-TLR3 RL24 IRF3 luciferase reporter, at 10 µM, stronger effect = higher value. (A reporter such as luciferase makes a cellular process visible.)

Sequence of Muscarinic acetylcholine receptor M4 (Homo sapiens) (P08173 whole entry, looked up): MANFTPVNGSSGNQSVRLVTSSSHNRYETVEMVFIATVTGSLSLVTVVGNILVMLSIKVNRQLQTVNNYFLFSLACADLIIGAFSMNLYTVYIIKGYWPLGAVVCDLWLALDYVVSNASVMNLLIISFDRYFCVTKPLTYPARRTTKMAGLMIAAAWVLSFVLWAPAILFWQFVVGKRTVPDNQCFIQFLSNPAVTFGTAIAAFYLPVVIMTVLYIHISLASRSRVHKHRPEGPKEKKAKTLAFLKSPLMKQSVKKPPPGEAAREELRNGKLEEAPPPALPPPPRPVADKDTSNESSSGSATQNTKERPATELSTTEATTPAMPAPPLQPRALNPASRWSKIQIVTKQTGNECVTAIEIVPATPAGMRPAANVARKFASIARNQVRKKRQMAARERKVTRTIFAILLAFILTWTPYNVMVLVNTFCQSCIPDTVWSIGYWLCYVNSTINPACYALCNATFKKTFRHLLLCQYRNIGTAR

By inhibition is commonly meant the change of the read-out against control, counted positive when it falls. As for `CCCCn1nnnc1SCC(=O)Nc1cccc(C)n1`, the cell count in experiment [1] stood at 554. Moreover, the inhibition in experiment [1] is -46.9% (inactive); in experiment [3], -47.5% (inactive); in experiment [7] it was -10.8% (inactive); in experiment [8] it was -6.38% (inactive). Also, the inhibition of aggregation in experiment [2] was 9% (inactive). Also, the nuclei count in experiment [2] worked out at 112%; in experiment [3] it was 107%. Besides, the values for the fluorescence slope in experiment [4] and in experiment [6] were -0.329 (inactive) and 0.00669 (inactive), respectively. Besides, in experiment [5], the NADPH fluorescence slope is -3.8e-05 (inactive).
For `CN(C)S(=O)(=O)c1ccc(S(=O)(=O)Nc2ccc3c(c2)oc2ccccc23)cc1`, the cell count in experiment [1] stood at 414. Besides, the inhibition was -7.9% (inactive) in experiment [1], 4.6% (inactive) in experiment [3], -8.93% (inactive) in experiment [7] and -1.94% (inactive) in experiment [8]. In addition, the inhibition of aggregation in experiment [2] was -3.8% (inactive). Moreover, the nuclei count in experiment [2] is 107%; in experiment [3], 92%. Also, the results for the fluorescence slope in experiment [4] and in experiment [6] were -0.54 (inactive) and 0.00569 (inactive), respectively. Moreover, the NADPH fluorescence slope in experiment [5] was -5.2e-05 (inactive).
On to `Cc1ccc(-c2nnn(CC(=O)N(CC(=O)NCC3CCCO3)c3ccccc3)n2)o1` (centres undefined), for which the cell count in experiment [1] stood at 618. The inhibition in experiment [1] is -3.6% (inactive); in experiment [3], -161% (inactive); in experiment [7], 1.41% (inactive); in experiment [8] it was 5.51% (inactive). For the same molecule, in experiment [2], the inhibition of aggregation was -12.2% (inactive). For the same molecule, the results for the nuclei count in experiment [2] and in experiment [3] were 85.7% and 106%, respectively. The fluorescence slope in experiment [4] is -0.584 (inactive); in experiment [6], 0.00876 (inactive). For the same molecule, the NADPH fluorescence slope in experiment [5] is -1.6e-05 (inactive).
As to `CCOC(=O)N1CCC(NC(=O)CCc2c(C)nc3c(c(C)nn3C(C)(C)C)c2C)CC1`, in experiment [1], the cell count stood at 650. Further, the inhibition in experiment [1] was 2.6% (inactive); in experiment [3], -8.7% (inactive); in experiment [7] it was 11% (inactive); in experiment [8], -3.64% (inactive). In addition, in experiment [2], the inhibition of aggregation is 7.1% (inactive). Further, the nuclei count was 138% in experiment [2] and 106% in experiment [3]. Further, the fluorescence slope was -0.397 (inactive) in experiment [4] and 0.00517 (inactive) in experiment [6]. Moreover, in experiment [5], the NADPH fluorescence slope is 3.3e-05 (inactive).
Regarding `Oc1ccc(-c2onc(C(F)(F)F)c2-c2cscn2)c(O)c1`, in experiment [1], the cell count was 363. Moreover, the inhibition is -0.5% (inactive) in experiment [1], -85.6% (inactive) in experiment [3], 14.9% (inactive) in experiment [7] and -12.3% (inactive) in experiment [8]. Moreover, the inhibition of aggregation in experiment [2] was -7% (inactive). Besides, the nuclei count in experiment [2] turned out to be 92.7%; in experiment [3] it was 116%. Besides, the fluorescence slope is -0.573 (inactive) in experiment [4] and 0.00657 (inactive) in experiment [6]. Besides, the NADPH fluorescence slope in experiment [5] is -5.1e-05 (inactive).
For the molecule `CN1CCN(C(=O)c2cnn3c(C(F)F)cc(C4CC4)nc23)CC1`, the cell count in experiment [1] was determined as 277. For the same molecule, the inhibition in experiment [1] is -6.3% (inactive); in experiment [3], -8.6% (inactive); in experiment [7], 21% (inactive); in experiment [8], 30% (inactive). Also, the inhibition of aggregation in experiment [2] was -15.2% (inactive). For the same molecule, the nuclei count turned out to be 63.5% in experiment [2] and 100% in experiment [3]. Moreover, the fluorescence slope in experiment [4] is -0.513 (inactive); in experiment [6] it was 0.00468 (inactive). For the same molecule, the NADPH fluorescence slope in experiment [5] was -0.000106 (inactive).
For `COc1ccc(-c2cc(C(F)(F)F)nc(SCCC(=O)N3CCOCC3)n2)cc1`, the cell count in experiment [1] worked out at 506. Also, the inhibition in experiment [1] was -6.7% (inactive); in experiment [3] it was -59.7% (inactive); in experiment [7], 16.4% (inactive); in experiment [8] it was -4.79% (inactive). The inhibition of aggregation in experiment [2] is -23.3% (inactive). Also, the results for the nuclei count in experiment [2] and in experiment [3] were 83.6% and 133%, respectively. The results for the fluorescence slope in experiment [4] and in experiment [6] were -0.596 (inactive) and 0.00462 (inactive), respectively. In addition, the NADPH fluorescence slope in experiment [5] was -1.1e-06 (inactive).
On to `O=C(c1ccc(NS(=O)(=O)c2cccs2)cc1)N1CCCCC1`, for which, in experiment [1], the cell count stood at 287. Further, the inhibition is 5% (inactive) in experiment [1], -31.7% (inactive) in experiment [3], 0.00146% (inactive) in experiment [7] and -12.6% (inactive) in experiment [8]. In addition, the inhibition of aggregation in experiment [2] was -0.8% (inactive). The nuclei count in experiment [2] is 74.9%; in experiment [3] it was 96.5%. Moreover, the fluorescence slope in experiment [4] is -0.474 (inactive); in experiment [6], 0.00524 (inactive). For the same molecule, the NADPH fluorescence slope in experiment [5] is -3.6e-05 (inactive).
For the molecule `COc1ccc(OC)c(C2=NOC(C(=O)Nc3cccnc3)C2)c1` (centres undefined), in experiment [1], the cell count came to 738. Moreover, the inhibition in experiment [1] is -14.3% (inactive); in experiment [3], -31.9% (inactive); in experiment [7], 4.03% (inactive); in experiment [8], 2.04% (inactive). Besides, the inhibition of aggregation in experiment [2] was -1.9% (inactive). Moreover, the nuclei count was found to be 100% in experiment [2] and 93% in experiment [3]. The fluorescence slope in experiment [4] was -0.561 (inactive); in experiment [6] it was 0.00522 (inactive). In addition, in experiment [5], the NADPH fluorescence slope is 5.2e-07 (inactive).
On to `CCc1ncc(C(O)c2cccc(OC)c2OC)n1C` (centres undefined), for which the cell count in experiment [1] amounted to 335. The inhibition in experiment [1] is 2.8% (inactive); in experiment [3], 17.7% (inactive); in experiment [7], 23.2% (inactive); in experiment [8], 24% (inactive). In addition, the inhibition of aggregation in experiment [2] is 7.4% (inactive). For the same molecule, the nuclei count is 96.1% in experiment [2] and 126% in experiment [3]. Besides, the values for the fluorescence slope in experiment [4] and in experiment [6] were -0.451 (inactive) and 0.00484 (inactive), respectively. For the same molecule, the NADPH fluorescence slope in experiment [5] is -2.7e-05 (inactive).
Regarding `CS(=O)(=O)Nc1ccc(C(=O)NCc2ccco2)cc1`, the cell count in experiment [1] came out at 499. Also, the inhibition was -0.3% (inactive) in experiment [1], 11.9% (inactive) in experiment [3], 5.42% (inactive) in experiment [7] and 16.9% (inactive) in experiment [8]. Besides, in experiment [2], the inhibition of aggregation is 16.6% (inactive). Besides, the nuclei count in experiment [2] turned out to be 60%; in experiment [3], 105%. Besides, the values for the fluorescence slope in experiment [4] and in experiment [6] were -0.571 (inactive) and 0.00586 (inactive), respectively. The NADPH fluorescence slope in experiment [5] was 1.2e-06 (inactive).
With `CCOC(=O)CSc1cn2c(n1)CCC2`, in experiment [1], the cell count is 547. Moreover, the inhibition is -10.9% (inactive) in experiment [1], -25.8% (inactive) in experiment [3], -11.5% (inactive) in experiment [7] and -11.4% (inactive) in experiment [8]. Moreover, in experiment [2], the inhibition of aggregation was 14.3% (inactive). Moreover, the figures for the nuclei count in experiment [2] and in experiment [3] were 66.8% and 89.1%, respectively. Besides, the fluorescence slope in experiment [4] is -0.595 (inactive); in experiment [6], 0.00761 (inactive). Moreover, the NADPH fluorescence slope in experiment [5] was 1.5e-05 (inactive).
As to `CC(C)CC(=O)CN1C(=O)C2(OCCO2)c2ccccc21`, in experiment [1], the cell count came out at 490. Also, the inhibition in experiment [1] is -2.4% (inactive); in experiment [3] it was 6.8% (inactive); in experiment [7], 17.6% (inactive); in experiment [8], -9.91% (inactive). Also, the inhibition of aggregation in experiment [2] was 22.6% (inactive). Further, the nuclei count in experiment [2] was determined as 100%; in experiment [3], 94.9%. Besides, the fluorescence slope in experiment [4] is -0.231 (inactive); in experiment [6], 0.00852 (inactive). Further, the NADPH fluorescence slope in experiment [5] was -1.2e-05 (inactive).
With `COc1ccc(CN2C(=O)C(O)(CC(=O)c3c(C)n[nH]c3C)c3ccccc32)cc1OC` (centres undefined), the cell count in experiment [1] was 264. In addition, the inhibition in experiment [1] is -12.6% (inactive); in experiment [3] it was -27.7% (inactive); in experiment [7] it was 15.2% (inactive); in experiment [8], 9.8% (inactive). Besides, the inhibition of aggregation in experiment [2] is -2.3% (inactive). Moreover, the nuclei count was determined as 92.8% in experiment [2] and 97.3% in experiment [3]. Moreover, the figures for the fluorescence slope in experiment [4] and in experiment [6] were -0.481 (inactive) and 0.00507 (inactive), respectively. Besides, the NADPH fluorescence slope in experiment [5] was -4.5e-05 (inactive).
